Test results published in ChEMBL document CHEMBL4041524, “Synthesis and Characterization of a Novel γ-Aminobutyric Acid Type A (GABAA) Receptor Ligand That Combines Outstanding Metabolic Stability, Pharmacokinetics, and Anxiolytic Efficacy” (J Med Chem, 2016).
The source made the active and inactive calls. No cut-off for these calls is given here.

Key:
Liver [1] = assay: Metabolic stability in human liver microsomes assessed as compound remaining at 4 uM measured after 30 mins in presence of NADPH by LC-MS/MS analysis; type: ADME, microsome; conditions: 0.5 h
How it was run: (§1)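 Human, mouse or rat liver microsomes were incubated with compound at 4 μM final for 30 min at 37 °C (n = 1). Percent of parent remaining was quantified by LC-MS/MS.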

Liver [2] = assay: Metabolic stability in mouse liver microsomes assessed as compound remaining at 4 uM measured after 30 mins in presence of NADPH by LC-MS/MS analysis; type: ADME, microsome; conditions: 0.5 h; how it was run: as §1
Liver [3] = assay: Metabolic stability in rat liver microsomes assessed as compound remaining at 4 uM measured after 30 mins in presence of NADPH by LC-MS/MS analysis; type: ADME, microsome; conditions: 0.5 h; how it was run: as §1
[4] = Cytotoxicity against HEK293T cells assessed as viable cells measured after 18 hrs by CellTiter-Glo assay; type: cell-based, HEK-293T; conditions: human, read-out: LD50
How it was run: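 HEK293T cells were exposed to compound for 18 h (n = 4). Viable cells were quantified with CellTiter-Glo, and LD50 was derived.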

[5] = Total plasma concentration in Sprague-Dawley rat at 10 mg/kg, po measured after 15 mins by LC-MS/MS analysis; type: ADME, organism-based
How it was run: (§2)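 Sprague-Dawley rats (n = 3 per time point) were given 10 mg/kg p.o. Total plasma concentrations were taken at 15, 30, 60 and 120 min. Brain levels of the dosed ligand and of the carboxylic acid metabolite were taken at 60 or 120 min.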

[6] = Total plasma concentration in Sprague-Dawley rat at 10 mg/kg, po measured after 30 mins by LC-MS/MS analysis; type: ADME, organism-based; how it was run: as §2
[7] = Total plasma concentration in Sprague-Dawley rat at 10 mg/kg, po measured after 60 mins by LC-MS/MS analysis; type: ADME, organism-based; how it was run: as §2
[8] = Total plasma concentration in Sprague-Dawley rat at 10 mg/kg, po measured after 120 mins by LC-MS/MS analysis; type: ADME, organism-based; how it was run: as §2
[9] = Drug uptake in Sprague-Dawley rat brain at 10 mg/kg, po measured after 120 mins by LC-MS/MS analysis; type: ADME, organism-based; conditions: read-out: Drug uptake; how it was run: as §2
Brain = assay: Drug metabolism in Sprague-Dawley rat brain assessed as (E)-8-ethynyl-6-(pyridin-2-yl)-4H-benzo[f]imidazo[1,5-a][1,4]diazepine-3-carboxylic acid formation at 10 mg/kg, po measured after 120 mins by LC-MS/MS analysis; type: ADME, organism-based; conditions: in vivo, 2 h; how it was run: as §2
Mus musculus [10] = assay: Anxiolytic-like activity in Swiss Webster mouse marble burying model of anxiety assessed as suppression of marble burying activity at 30 mg/kg, ip administered 30 mins prior to test relative to vehicle-control; type: functional, organism-based
How it was run: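 Male NIH Swiss Webster mice (n = 10) received vehicle or compound at 10 or 30 mg/kg i.p. 30 min before marble burying testing. Sedation-like behaviour was noted by observation. Analysis was ANOVA with Dunnett's test vs vehicle.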

Mus musculus [11] = assay: Toxicity in Swiss mouse assessed as change in motor coordination by measuring number of falls from the rotating rod at 10 mg/kg, ip administered 30 mins prior to testing measured for 2 mins by rotarod test relative to control; type: organism-based; conditions: in vivo
How it was run: (§3)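 The same mice used for marble burying were placed on a rotarod at 4 r.p.m. for 2 min. No fall was scored success, one fall partial, and two falls failure.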

Mus musculus [12] = assay: Toxicity in Swiss mouse assessed as change in motor coordination by measuring number of falls from the rotating rod at 30 mg/kg, ip administered 30 mins prior to testing measured for 2 mins by rotarod test relative to control; type: organism-based; conditions: in vivo; how it was run: as §3
[13] = target: T1, GABA-A receptor; alpha-2/beta-3/gamma-2 (Homo sapiens) (UniProt P18507+P28472+P47869); assay: Modulation of recombinant GABA alpha2beta3gamma2 receptor (unknown origin) expressed in Xenopus laevis oocytes assessed as change in GABA-induced EC(3 to 6) current at 100 nM by two-electrode voltage clamp assay; type: cell-based
How it was run: (§4)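 Xenopus laevis oocytes expressing α1, α2, α3 or α5 β3γ2 GABAARs were recorded by two-electrode voltage clamp. Modulation of the GABA EC3-6 current (taken as 100%) was tested at 100 nM, 1 μM and 10 μM in the same cells. Values are mean ± SEM, n = 3–4.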

[14] = target: T2, GABA-A receptor; alpha-3/beta-3/gamma-2 (Homo sapiens) (UniProt P18507+P28472+P34903); assay: Modulation of recombinant GABA alpha3beta3gamma2 receptor (unknown origin) expressed in Xenopus laevis oocytes assessed as change in GABA-induced EC(3 to 6) current at 100 nM by two-electrode voltage clamp assay; type: cell-based; how it was run: as §4
[15] = target: T3, GABA-A receptor; alpha-1/beta-3/gamma-2 (Homo sapiens) (UniProt P14867+P18507+P28472); assay: Modulation of recombinant GABA alpha1beta3gamma2 receptor (unknown origin) expressed in Xenopus laevis oocytes assessed as change in GABA-induced EC(3 to 6) current at 1 uM by two-electrode voltage clamp assay; type: cell-based; how it was run: as §4
[16] = target: T1, GABA-A receptor; alpha-2/beta-3/gamma-2 (Homo sapiens); assay: Modulation of recombinant GABA alpha2beta3gamma2 receptor (unknown origin) expressed in Xenopus laevis oocytes assessed as change in GABA-induced EC(3 to 6) current at 1 uM by two-electrode voltage clamp assay; type: cell-based; how it was run: as §4
[17] = target: T2, GABA-A receptor; alpha-3/beta-3/gamma-2 (Homo sapiens); assay: Modulation of recombinant GABA alpha3beta3gamma2 receptor (unknown origin) expressed in Xenopus laevis oocytes assessed as change in GABA-induced EC(3 to 6) current at 1 uM by two-electrode voltage clamp assay; type: cell-based; how it was run: as §4
[18] = target: T4, GABA-A receptor; alpha-5/beta-3/gamma-2 (Homo sapiens) (UniProt P18507+P28472+P31644); assay: Modulation of recombinant GABA alpha5beta3gamma2 receptor (unknown origin) expressed in Xenopus laevis oocytes assessed as change in GABA-induced EC(3 to 6) current at 1 uM by two-electrode voltage clamp assay; type: cell-based; how it was run: as §4
[19] = target: T3, GABA-A receptor; alpha-1/beta-3/gamma-2 (Homo sapiens); assay: Modulation of recombinant GABA alpha1beta3gamma2 receptor (unknown origin) expressed in Xenopus laevis oocytes assessed as change in GABA-induced EC(3 to 6) current at 10 uM by two-electrode voltage clamp assay; type: cell-based; how it was run: as §4
[20] = target: T1, GABA-A receptor; alpha-2/beta-3/gamma-2 (Homo sapiens); assay: Modulation of recombinant GABA alpha2beta3gamma2 receptor (unknown origin) expressed in Xenopus laevis oocytes assessed as change in GABA-induced EC(3 to 6) current at 10 uM by two-electrode voltage clamp assay; type: cell-based; how it was run: as §4
[21] = target: T2, GABA-A receptor; alpha-3/beta-3/gamma-2 (Homo sapiens); assay: Modulation of recombinant GABA alpha3beta3gamma2 receptor (unknown origin) expressed in Xenopus laevis oocytes assessed as change in GABA-induced EC(3 to 6) current at 10 uM by two-electrode voltage clamp assay; type: cell-based; how it was run: as §4
[22] = target: T4, GABA-A receptor; alpha-5/beta-3/gamma-2 (Homo sapiens); assay: Modulation of recombinant GABA alpha5beta3gamma2 receptor (unknown origin) expressed in Xenopus laevis oocytes assessed as change in GABA-induced EC(3 to 6) current at 10 uM by two-electrode voltage clamp assay; type: cell-based; how it was run: as §4
Rattus norvegicus = assay: Anxiolytic like activity in water-deprived Sprague-Dawley rat assessed as increase in water drinking time during punished period at 30 mg/kg, po administered 30 prior to testing by Vogel conflict test relative to vehicle control; type: functional
How it was run: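 Water-deprived male Sprague-Dawley rats (n = 6–8) drank during unpunished and punished periods, with licking suppressed by mild shock in punished periods. Compounds were given 30 min before testing. Analysis was ANOVA with Dunnett's test.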

[23] = target: T3, GABA-A receptor; alpha-1/beta-3/gamma-2 (Homo sapiens); assay: Modulation of recombinant GABA alpha1beta3gamma2 receptor (unknown origin) expressed in Xenopus laevis oocytes assessed as change in GABA-induced EC(3 to 6) current by two-electrode voltage clamp assay; type: cell-based; how it was run: as §4
[24] = target: T1, GABA-A receptor; alpha-2/beta-3/gamma-2 (Homo sapiens); assay: Modulation of recombinant GABA alpha2beta3gamma2 receptor (unknown origin) expressed in Xenopus laevis oocytes assessed as change in GABA-induced EC(3 to 6) current by two-electrode voltage clamp assay; type: cell-based; how it was run: as §4
[25] = target: T2, GABA-A receptor; alpha-3/beta-3/gamma-2 (Homo sapiens); assay: Modulation of recombinant GABA alpha3beta3gamma2 receptor (unknown origin) expressed in Xenopus laevis oocytes assessed as change in GABA-induced EC(3 to 6) current by two-electrode voltage clamp assay; type: cell-based; how it was run: as §4
[26] = target: T4, GABA-A receptor; alpha-5/beta-3/gamma-2 (Homo sapiens); assay: Modulation of recombinant GABA alpha5beta3gamma2 receptor (unknown origin) expressed in Xenopus laevis oocytes assessed as change in GABA-induced EC(3 to 6) current by two-electrode voltage clamp assay; type: cell-based; how it was run: as §4

Compound: C#Cc1ccc2c(c1)C(c1ccccn1)=NCc1c(C(=O)OCC)ncn1-2
- Stability (Liver [1]): 86%
- Stability (Liver [2]): 57%
- Stability (Liver [3]): 58%
- CC50 at 18 h [4]: > 100 µM
- concentration at 0.25 h [5]: < 12.2 nM
- concentration at 0.5 h [6]: < 12.2 nM
- concentration at 1 h [7]: < 12.2 nM
- concentration at 2 h [8]: < 12.2 nM
- concentration at 2 h [9]: < 12.2 nM
- Drug metabolism (Brain): 10 nM
- Activity (Mus musculus [10]): Active
- Activity (Mus musculus [11]): Toxic
- Activity (Mus musculus [12]): Toxic
- Activity [13]: 111%
- Activity [14]: 119%
- Activity [15]: 147%
- Activity [16]: 207%
- Activity [17]: 195%
- Activity [18]: 134%
- Activity [19]: 178%
- Activity [20]: 244%
- Activity [21]: 305%
- Activity [22]: 158%
- Activity (Rattus norvegicus): inactive
- Activity [23]: Dose-dependent effect
- Activity [24]: Dose-dependent effect
- Activity [25]: Dose-dependent effect
- Activity [26]: Dose-dependent effect
